Tests used:
[1] = Compound was tested for rate constant for the transformation of vitamin to previtamin; assay type: ADME
Summary of the method: (§1)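 Vitamin/previtamin ratio read by 1H-NMR integration. Kinetics run in triplicate over 59.8–89.7 °C with Arrhenius treatment; 1α-hydroxy analogue run once at 80 °C. Equilibrium constant at 80 °C taken after prolonged heating from either isomer.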

[2] = Compound was tested for the backward reaction of conversion of vitamin D to previtaminD; assay type: ADME; summary of the method: as §1
[3] = Compound was tested for rate constant for the forward reaction of isomerization of previtamin D to vitamin D; assay type: ADME; summary of the method: as §1
[4] = Keq (k1/1-k) for the transformation of vitamin D to previtamin D; assay type: ADME; summary of the method: as §1
[5] = system: vitamin D receptor (Gallus gallus); test: Compound was evaluated for chick vitamin D receptor relative competitive induces (relative to alpha, 25-(OH2)-D3)
[6] = Compound was tested for the backward reaction of conversion of vitamin D to previtamin D; assay type: ADME; summary of the method: as §1

SMILES | Log A [1] [s-1] | k-1 [2] [s⁻¹] | k1 [3] [s⁻¹] | Keq [4] | RCI [5] | k-1 [6] [s⁻¹]
CC1=C(/C=C\C2=CCC[C@@]3(C)[C@@H]2CC[C@@H]3[C@H](C)CCCC(C)(C)O)C[C@@H](O)C[C@@H]1O | – | – | – | – | 1.6 | –
CC1=C(/C=C\C2=CCC[C@@]3(C)[C@@H]2CC[C@@H]3[C@H](C)CCCC(C)(C)O)CC(O)CC1 (some centres undefined) | – | – | – | – | 0.011 | –
C=C1CC[C@H](O)C/C1=C/C=C1\CCC[C@]2(C)[C@@H]([C@H](C)CCCC(C)C)CC[C@@H]12 [CHOLECALCIFEROL] | 10.7 | – | – | – | – | –

Next, values leading:

Log A [1] [s-1] | k-1 [2] [s⁻¹] | k1 [3] [s⁻¹] | Keq [4] | RCI [5] | k-1 [6] [s⁻¹] | SMILES
9.9 | 7.6e-05 | 0.000563 | 7.3 | – | – | C=C1/C(=C\C=C2/CCC[C@]3(C)[C@@H]([C@H](C)CCCC(C)(C)O)CC[C@@H]23)C[C@@H](O)C[C@@H]1O [CALCITRIOL]
8.5 | – | 4.92e-05 | 0.058 | – | 0.000845 | C=C1CC[C@H](O)C/C1=C/C=C1\CCC[C@@]2(C)[C@@H]1CC[C@@H]2[C@H](C)CCCC(C)(C)O
– | 0.000135 | 0.000502 | 3.8 | – | – | C=C1CC[C@H](O)C/C1=C/C=C1\CCC[C@]2(C)[C@@H]([C@H](C)CCCC(C)(C)O)CC[C@@H]12 [CALCIFEDIOL ANHYDROUS]

Source: ChEMBL document CHEMBL1127593, “14-epi stereoisomers of 25-hydroxy- and 1 alpha,25-dihydroxyvitamin D3: synthesis, isomerization to previtamins, and biological studies” (J Med Chem, 1994)
